Bioassay records as filed in PubChem BioAssay.
AHR act: activators of human aryl hydrocarbon receptor. activation, % at 5 µM. 320,000 tested, 2.5% active. AHR-responsive luciferase reporter cells, luminescence. AID 2796; in the data active means activation above about 47%
STAT3 activator: increases IL-6 driven STAT3 reporter signal; U3A cells, IL-6 STAT3-luciferase reporter, luminescence; 100% = signal with IL-6 EC80 alone; AID 871; activation (% of control), % at 5.6 µM; 190,000 tested, 0.91% active;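 active means activation above the screen-wide mean of compound activation plus 3 SD, cut at about 130% in these data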
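Material: human U3A cells carrying STAT3-luciferase construct. Measured by: reporter luminescence signal. Timing: compound 1 h, then IL-6 6 h at 37 °C.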
FXIIa inh: inhibitors of human coagulation factor XIIa; purified FXIIa, Boc-QGR-AMC fluorogenic substrate, 2 h; inhibition, % at 5 µM; AID 800; 220,000 tested, 0.3% active; P00748; in the data active means inhibition above about 40%
thrombin 1536: inhibitors of human thrombin; alpha-thrombin, Boc-VPR-AMC fluorogenic substrate cleavage; inhibition, % at 5 µM; 220,000 tested, 0.26% active; AID 1046;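 active means inhibition at or above 40%; inactive means inhibition below 40%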
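System: Human alpha-thrombin protein | Medium: pH 7.5 Tris (50 mM) with NaCl 150 mM, Tween 20 0.05% | Times: Enzyme reaction carried out at room temperature | Detection: AMC fluorescence, 355/460 nm | Evaluation: Percent inhibition scaled between no-compound controls and no-enzyme blanks | Benchmarks: Enzyme without compound as high, wells lacking enzyme as low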
hK5 inh: blocks human kallikrein 5 protease activity. Q9Y337. recombinant hK5, fluorogenic AMC substrate cleavage. inhibition, % at 5 µM. 210,000 tested, 0.59% active. AID 873;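 active means inhibition of 40% or more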
Target sequence (Q9Y337 67-293 limits assumed): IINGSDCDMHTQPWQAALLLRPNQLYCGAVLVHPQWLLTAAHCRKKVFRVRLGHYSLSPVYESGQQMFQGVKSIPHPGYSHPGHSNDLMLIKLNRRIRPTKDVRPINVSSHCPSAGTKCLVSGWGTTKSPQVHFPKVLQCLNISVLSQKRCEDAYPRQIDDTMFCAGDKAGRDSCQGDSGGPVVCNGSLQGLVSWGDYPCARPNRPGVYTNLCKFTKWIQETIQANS
FXIa inh 1536: blocks human coagulation factor XIa protease activity | P03951 | purified FXIa, Boc-Glu-Ala-Arg-AMC fluorogenic substrate | inhibition, % at 5 µM | 220,000 tested, 0.14% active;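 active means inhibition of at least 40%; inactive means inhibition below 40%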;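 further: fluorescence of freed AMC excited at 355 nm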
AHR act confirm: confirmation of human aryl hydrocarbon receptor activators; shares compounds with AHR act; human cells, AHR-responsive luciferase reporter, luminescence; activation, % at 9 µM; 2,300 tested, 87% active; AID 2845; in the data active means activation above about 49%;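 further: HepG2 hepatoma cells carrying a DRE-driven firefly luciferase reporter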
PXR counter: activates human PXR in AHR activator counter-screen | shares compounds with AHR act | cell-based PXR reporter, luciferase luminescence | activation, % at 11.6 µM | 2,300 tested, 88% active | AID 434939; in the data active means activation above about 11%;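 further: human hepatoma DPX-2 cells expressing full-length human PXR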
A number is an active result; i = inactive; nt = no result given. Compounds with a hit are over-represented: about 3.5% of the library has one in this group of screens.

SMILES	AHR act	STAT3 activator	FXIIa inh	thrombin 1536	hK5 inh	FXIa inh 1536	AHR act confirm	PXR counter
Cc1ccc(S(=O)(=O)N2CCC[C@H]2C(=O)Nc2ccc(F)cc2C)cc1	i	nt	nt	nt	nt	nt	nt	nt
O=C(Nc1cc([N+](=O)[O-])ccc1Cl)c1ccc2c(c1)OCO2	106	i	i	i	i	i	100	23
CN1N=C(C(=O)Nc2ccc3c(c2)CCC3)CCC1=O	i	i	i	i	i	i	nt	nt
O=C(O)c1cc2c(s1)-c1ccccc1CC2	i	i	i	i	i	i	nt	nt
O=c1[nH]cnc(O)c1C(c1ccc([N+](=O)[O-])cc1)c1c(O)nc[nH]c1=O	i	nt	nt	nt	nt	nt	nt	nt
O=C(O)c1ccc(CSc2nnc(-c3ccncc3)n2CC2CCCO2)cc1 (stereo unspecified)	i	i	i	i	i	i	nt	nt
Cc1ccc(-n2c(=O)[nH]cc(C(=O)Nc3ccc4c(c3)OCO4)c2=O)cc1C	88	nt	nt	nt	nt	nt	68	nt
CCn1c(SCC(=O)Nc2ccc(NC(C)=O)cc2)nc2c([nH]c3ccccc32)c1=O	i	nt	nt	nt	nt	nt	nt	nt
O=c1cc(-c2ccco2)oc2c1ccc1ccccc12	79	i	i	i	i	i	61	25
O=C(N/N=C/c1ccsc1)c1cc2ccccc2o1	i	nt	nt	nt	nt	nt	nt	nt
Oc1[nH]c2ccc(Br)cc2c1N=NC(=S)NCC1CCCO1 (stereo unspecified)	104	nt	i	i	i	i	72	23
NNc1nc2ccc(Cl)cc2s1	115	i	i	i	i	i	106	22
Cc1ccc2c(C)c(C(=O)N3CCN(c4cnccn4)CC3)oc2c1C	92	nt	nt	nt	nt	nt	114	25
O=C(CSc1nnc2ccc(-c3ccc(F)cc3)nn12)NCC1CCCO1 (stereo unspecified)	i	nt	nt	nt	nt	nt	nt	nt
Fc1ccccc1/C=N/n1cc(-c2ccccc2)[nH]c1=S	87	nt	i	i	i	i	112	45
O=C(Nc1cc(C2CC2)nn1-c1ccccc1)c1ccc(F)cc1	i	nt	nt	nt	nt	nt	nt	nt
